Activity calls are given as the source filed them. The rule behind the calls is not given here.
Key:
[1] = target: T1, Prostaglandin G/H synthase 1 (Ovis aries) (UniProt P05979); assay: Inhibition of ovine COX-1 assessed as PGE2 formation at 100 pg/ml (reference value: 981 ng/ml)
T1 sequence (whole entry): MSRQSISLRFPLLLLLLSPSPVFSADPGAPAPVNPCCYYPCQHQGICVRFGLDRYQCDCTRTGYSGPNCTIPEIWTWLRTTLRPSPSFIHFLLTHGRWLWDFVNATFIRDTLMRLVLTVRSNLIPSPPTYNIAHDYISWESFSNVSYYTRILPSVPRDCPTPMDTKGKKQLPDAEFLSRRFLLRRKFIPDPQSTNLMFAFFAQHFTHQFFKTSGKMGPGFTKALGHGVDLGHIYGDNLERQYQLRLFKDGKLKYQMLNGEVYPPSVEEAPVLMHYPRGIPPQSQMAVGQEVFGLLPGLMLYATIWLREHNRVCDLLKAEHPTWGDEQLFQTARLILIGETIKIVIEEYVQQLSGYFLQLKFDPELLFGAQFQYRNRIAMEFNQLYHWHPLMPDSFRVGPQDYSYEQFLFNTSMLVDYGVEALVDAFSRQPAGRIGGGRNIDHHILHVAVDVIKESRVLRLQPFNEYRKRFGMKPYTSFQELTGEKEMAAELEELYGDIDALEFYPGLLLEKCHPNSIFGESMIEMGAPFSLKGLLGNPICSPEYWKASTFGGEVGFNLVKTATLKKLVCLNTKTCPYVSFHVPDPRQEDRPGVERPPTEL

[2] = test system: PBMC; assay: Cytotoxicity against human PBMC assessed as reduction in cell viability at 10 ug/ml after 24 hrs by MTT assay; type: cell-based
Outline: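 Single-donor PBMC isolated on LSM, resuspended in RPMI-1640 with 10% FCS, L-glutamine, pyruvate, 2-mercaptoethanol and antibiotics. Cells plated at 3×10^5 per well and cultured 24 h with peptide at 1, 10 or 100 µg/mL. Survival read by MTT and expressed as % viable cells versus matched DMSO controls.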

[3] = test system: A-431; assay: Cytotoxicity against human A431 cells at 25 ug/ml; type: functional, cell-based
[4] = test system: Jurkat; assay: Inhibition of apoptosis in human Jurkat cells assessed as caspase-9 expression relative to beta actin at 10 ug/ml after 24 hrs by RT-PCR analysis; type: functional
Outline: (§1)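 Jurkat cells (10^6/mL) exposed to 10 µg/mL peptide for 24 h (described as overnight in methods), with DMSO control. Total RNA extracted with TRIzol. Caspase-3, -8 and -9 transcripts measured by SYBR qPCR: 95 C for 5 min, then 35 cycles of 95 C for 30 s and 60 C for 45 s. Values given in arbitrary units relative to β-actin.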

[5] = test system: Jurkat; assay: Induction of DNA fragmentation in human Jurkat cells at 10 ug/ml after 24 hrs by agarose gel electrophoresis; type: functional, cell-based
Outline: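 Jurkat cells treated 24 h with 10 µg/mL peptide versus DMSO. About 2×10^6 cells lysed overnight at 37 C in Tris-HCl pH 8.5 with EDTA, 5% SDS and proteinase K. Lysates heat-inactivated, RNase-treated, DNA precipitated with isopropanol and ethanol-washed. Fragmentation assessed by gel electrophoresis.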

[6] = test system: PBMC; assay: Immunosuppressive activity in human PBMC assessed as inhibition of PHA-induced cell proliferation at 10 ug/ml after 4 days by MTT assay; type: functional, cell-based
Outline: (§2)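 PBMC (2×10^5 cells/well) in supplemented RPMI-1640, stimulated with 5 µg/mL PHA, with peptide at 1, 10 or 100 µg/mL. DMSO dilutions as control; no-PHA wells as baseline. Proliferation read by MTT after 4 days of incubation. Data given as mean OD of quadruplicate wells ± SE.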

[7] = test system: Jurkat; assay: Inhibition of apoptosis in human Jurkat cells assessed as caspase-8 expression relative to beta-actin at 10 ug/ml after 24 hrs by RT-PCR analysis; type: functional; outline: as §1
[8] = test system: PBMC; assay: Anti-inflammatory activity in human PBMC assessed as inhibition of LPS-induced TNFalpha production at 10 ug/ml after overnight incubation by immunoassay; type: functional
Outline: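 Diluted venous blood from a single donor (10× in RPMI-1640), 1 mL cultures, stimulated with 1 µg/mL LPS from E. coli O:111:B4. Peptides added at 1 and 10 µg/mL from DMSO stock (5 mg/200 µL) diluted in RPMI-1640. DMSO dilutions served as 100% controls. Overnight incubation, then supernatants frozen at -20 C and TNF-α measured by ELISA.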

[9] = target: T1, Prostaglandin G/H synthase 1 (Ovis aries); assay: Inhibition of ovine COX-1 assessed as PGE2 formation at 1000 pg/ml (reference value: 981 ng/ml)
[10] = test system: PBMC; assay: Immunosuppressive activity in human PBMC assessed as inhibition of PHA-induced proliferation after 4 days by MTT assay; type: functional, cell-based; outline: as §2
[11] = test system: HT-29; assay: Cytotoxicity against human HT-29 cells at 25 ug/ml; type: functional, cell-based
[12] = target: T2, Prostaglandin G/H synthase 2 (Homo sapiens) (UniProt P35354); assay: Inhibition of human recombinant COX-2 assessed as PGE2 formation at 1000 pg/ml (reference value: 1072 ng/ml)
T2 sequence (whole entry): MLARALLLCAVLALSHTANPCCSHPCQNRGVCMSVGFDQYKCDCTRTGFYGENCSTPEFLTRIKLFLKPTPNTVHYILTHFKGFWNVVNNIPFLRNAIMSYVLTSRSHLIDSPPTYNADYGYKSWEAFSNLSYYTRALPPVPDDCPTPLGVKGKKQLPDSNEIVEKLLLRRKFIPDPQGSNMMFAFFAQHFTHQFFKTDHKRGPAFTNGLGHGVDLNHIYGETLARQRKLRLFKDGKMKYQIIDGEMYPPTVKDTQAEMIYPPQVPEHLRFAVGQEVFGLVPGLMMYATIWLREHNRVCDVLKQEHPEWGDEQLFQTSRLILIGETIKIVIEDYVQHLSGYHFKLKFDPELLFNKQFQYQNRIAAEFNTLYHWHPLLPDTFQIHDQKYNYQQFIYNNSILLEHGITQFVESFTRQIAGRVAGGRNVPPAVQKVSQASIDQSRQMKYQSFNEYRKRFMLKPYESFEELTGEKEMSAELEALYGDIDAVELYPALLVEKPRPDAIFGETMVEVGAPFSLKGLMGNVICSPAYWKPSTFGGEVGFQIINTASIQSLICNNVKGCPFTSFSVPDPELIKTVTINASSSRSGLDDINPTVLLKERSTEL

[13] = target: T2, Prostaglandin G/H synthase 2 (Homo sapiens); assay: Inhibition of human recombinant COX-2 assessed as PGE2 formation at 100 pg/ml (reference value: 1072 ng/ml)
[14] = target: T2, Prostaglandin G/H synthase 2 (Homo sapiens); assay: Inhibition of human recombinant COX-2 assessed as PGE2 formation at 5000 pg/ml (reference value: 1072 ng/ml)
[15] = test system: Jurkat; assay: Inhibition of apoptosis in human Jurkat cells assessed as caspase-3 expression relative to beta-actin at 10 ug/ml after 24 hrs by RT-PCR analysis; type: functional; outline: as §1

`CC[C@H](C)[C@@H]1NC(=O)[C@H](CC(C)C)NC(=O)[C@H](Cc2ccccc2)NC(=O)CC[C@H](Cc2ccccc2)NC(=O)[C@@H]2CCCN2C(=O)[C@@H]2CCCN2C(=O)[C@H](C(C)C)NC(=O)[C@H](CC(C)C)NC(=O)[C@H]([C@@H](C)CC)NC1=O` was tested. Which Activity [1] did it give?
The Activity was 1110 ng/mL.

And the Activity [2]?
The Activity was “Non-Toxic”.

What about the Activity [3] of the same molecule?
The Activity was “inactive”.

And the “fold change (FC)” value [4]?
Its value is 0.538.

And the Activity [5]?
Its Activity is “Active”.

And the Activity [6]?
The Activity was “Active”.

What about the “fold change (FC)” value [7] of the same molecule?
Its value is 0.591.

What about the inhibition [8] of the same molecule?
Its inhibition is “Active”.

And the Activity [9]?
Its Activity is 1030 ng/mL.

What about the Activity [10] of the same molecule?
The Activity was “Dose-dependent effect”.

What about the Activity [11] of the same molecule?
Its Activity is “inactive”.

What about the Activity [12] of the same molecule?
Its Activity is 1060 ng/mL.

What about the Activity [13] of the same molecule?
Its Activity is 1180 ng/mL.

What about the Activity [14] of the same molecule?
The Activity was 1230 ng/mL.

And the “fold change (FC)” value [15]?
Its value is 0.

Source: ChEMBL document CHEMBL4043099, “Synthesis and biological activity of cyclolinopeptide A analogues modified with γ4-bis(homo-phenylalanine)” (Bioorg Med Chem, 2017)
